# C2C12 statin = suppressors of statin myotoxicity in C2C12 myotubes, primary screen, cell-based, single point, plate reader | C2C12 myotubes + simvastatin, ATP luminescence, 48 h; scaled: DMSO 0, geranylgeraniol control 100 | rescue of ATP level, % at 7.49 µM | hit rate 0.78% among 330,000 | AID 602340, 2012;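 active means mean ATP rescue above about 67%, or every replicate alone reaching that limit, limit read from the data, passing the limit was not always enough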;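 further: myotubes were challenged with 10 µM simvastatin during compound exposure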
# Cneo AK release = Cryptococcus neoformans cell lysis inducers, primary screen, AK release luminescence, single concentration | C. neoformans lysis, adenylate kinase release luminescence, 4 h; normalised: neutral wells 0, clomiphene wells 100 | lysis activity, % at 15 µM | AID 651654, 2012 | hit rate 0.2% among 360,000;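 active means mean lysis activity across replicates of at least 80%, whatever share of replicates individually reach that level; inactive means mean lysis activity below 80%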
#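 read-out = cell lysis signal | test system = log-phase Cryptococcus neoformans yeast cells | input = cells at 5 × 10^6 per mL | medium = fresh YPD growth medium | signal = luminescent adenylate kinase detection reagent | timing = 4 h at 37 °C static, read 1 h later | dosing = single dose | controls = Clomiphene as positive lysis control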
# SUMO Mot1 rescue = yeast Mot1-301 growth rescue at high temperature, primary screen, SUMOylation pathway inhibitor project, S. cerevisiae, ATP luminescence, 38.5C | hit rate 1% among 320,000 | S. cerevisiae Mot1-301 growth rescue; percent above DMSO median, 100 means doubled | AID 2716, 2010 | growth rescue, % at 18.8 µM;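 active means every valid replicate shows activation above 250% relative to neutral control wells; inactive means the rest, any valid replicate at or below 250%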;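 further: OY570 slx delta 5 strain wells were the positive control but not used for scaling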
# * = called active by the depositor; . = not tested or not shown; ! = not active in a repeat. This is a sample that favours compounds with a hit; in the whole collection about 1.5% have one here.
SMILES,C2C12 statin,Cneo AK release,SUMO Mot1 rescue
COc1ccc(S(=O)(=O)Nc2cccc3c2O[C@H](CN(C)C)[C@@H](C)CN([C@H](C)CO)C3=O)cc1,127*!,2,-3
O=C(Nc1ccc(F)cc1F)NC1CC(=O)N(Cc2ccccc2)C1 (centres undefined),86*,1,8
C[C@H]1CCCCO[C@H](CN(C)C(=O)Nc2ccc(C(F)(F)F)cc2)[C@@H](C)CN([C@@H](C)CO)C(=O)c2cc(NC(=O)Nc3ccc4c(c3)OCO4)ccc2O1,-25,4,.
CO[C@H]1CN(C)C(=O)c2ccc(NS(=O)(=O)c3ccccc3)cc2OC[C@H](C)N(Cc2cccnc2)C[C@@H]1C,6,-4,.
O=S(=O)(Cc1ccccc1Cl)N1CCN(Cc2ccc3c(c2)OCO3)CC1,-8,-1,277*
C[C@H](CO)N1C[C@H](C)[C@@H](CN(C)S(=O)(=O)c2cn(C)cn2)Oc2c(NC(=O)Nc3ccccc3)cccc2C1=O,.,97*,.
CCc1ccc(N(C(C)=O)C2C=CS(=O)(=O)C2)cc1 (centres undefined),.,2,531*
CCC(=O)Nc1ccc(C(=O)NCCCn2ccnc2)cc1,.,.,-3
CO[C@@H]1CN(C)C(=O)c2ccc(NC(C)=O)cc2OC[C@H](C)N(C(=O)C2CC2)C[C@@H]1C,-3,-8,.
CCCn1c(SCC(=O)Nc2nc(C)c(C(=O)OC)s2)nnc1C(C)C,2,-1,414
Cc1ccc(C(=O)c2c3ccccc3[n+]([O-])n2CCC(=O)O)cc1,80*,-3,15
Cc1cc(C)n(CC(O)COc2c(C)cccc2C)n1 (centres undefined),.,.,-20
CSc1cccc(NC(=S)N2CCC(c3ccccc3)C2)c1 (centres undefined),-5,10,37
COc1ccc(NC(=O)N2C[C@@H](O)COC[C@@H]3O[C@H](CC(=O)N4CCN(C)CC4)CC[C@H]32)cc1,-3,-2,.
C[C@H]1CN([C@@H](C)CO)S(=O)(=O)c2ccc(C#CC3CC3)cc2O[C@@H]1CN(C)C(=O)Nc1cc(F)ccc1F,-14,.,.
COc1ccc(N(C(=O)c2ccn[nH]2)C(C(=O)NC(C)(C)C)c2ccc(F)cc2)cc1 (centres undefined),88*,0,-1
N#Cc1c(NC(=O)c2ccc(Cn3cc(Br)cn3)o2)sc2c1CCCCC2,4,-9,9
Cc1nc2c3ccccc3nc(SCC(=O)c3ccc(Cl)cc3)n2n1,-3,-1,9
Cc1ccc(-c2ccc3c(c2)O[C@@H](CN(C)C(=O)Nc2ccccc2)[C@@H](C)CN([C@@H](C)CO)S3(=O)=O)cc1,15,0,.
O=C(COC(=O)CCC1CCCC1)Nc1nc2c(F)c(F)c(F)cc2s1,-5,91*,9
CCC(=O)N1CCc2cc(S(=O)(=O)CCC(=O)N3CCc4ccccc4C3)ccc21,76*,0,94
CC(=O)Oc1ccc(C)cc1-n1nc2ccccc2n1,-9,2,-3
O=C(OCC(=O)N1CCN(C(=O)c2ccco2)CC1)c1ccccc1OCc1ccc(Cl)cc1,133*,-1,-15
Cc1ccc(S(=O)(=O)Nc2ccc3c(c2)C(=O)N([C@@H](C)CO)C[C@@H](C)[C@H](CN(C)C(=O)Nc2ccc4c(c2)OCO4)O3)cc1,23,.,.
COc1cc(-c2ccccc2)nc2ccccc12,95*,0,46
SMILES,C2C12 statin,Cneo AK release,SUMO Mot1 rescue
CC(C)c1ccc(N=c2c([N+](=O)[O-])nn(-c3ccc4c(c3)OCCO4)n2O)cc1,1,0,12
CC1=CC2=NC(=O)/C(=C\c3cc(C)n(-c4cccc(Cl)c4)c3C)C(=N)N2O1,.,3,11
CCCCNC(=O)c1ccc(CS(=O)(=O)c2cccc(C(F)(F)F)c2)o1,144*,-1,-3
O=C1CCCC2=C1C(c1ccco1)Nc1ccc3ccccc3c12 (centres undefined),95*,-2,6
COC(=O)C[C@@H]1CC[C@@H]2[C@H](COc3ccc(NC(=O)NCc4ccccc4)cc3C(=O)N2C)O1,-10,.,.
COc1ccc(C#Cc2cnc3c(c2)C(=O)N([C@H](C)CO)C[C@H](C)[C@H](CN(C)Cc2cccc(C(F)(F)F)c2)O3)cc1OC,152*,-7,.
COc1ccc(NC(=O)Nc2ccc3c(c2)C(=O)N([C@H](C)CO)C[C@H](C)[C@@H](CN(C)Cc2ccccc2)O3)cc1,-20,4,.
O=[N+]([O-])c1ccccc1NCCNc1ncc(C(F)(F)F)cc1Cl,.,.,-6
O=C(c1ccc([N+](=O)[O-])cc1)N(Cc1ccccc1)c1ccccn1,2,0,-19
COc1ccc(C(=O)N/C(=C\c2cc(OC)c(OC)cc2[N+](=O)[O-])C(=O)NCC(=O)O)cc1,.,.,11
COc1ccc(CN(C)C[C@@H]2OCCCC[C@@H](C)Oc3ccc(N(C)C)cc3C(=O)N([C@H](C)CO)C[C@H]2C)cc1,4,3,.
C[C@@H]1CN([C@@H](C)CO)C(=O)Cc2cc(N(C)C)ccc2O[C@H]1CN(C)Cc1ccc(C(F)(F)F)cc1,97*,3,.
FC(F)(F)c1cccc(-c2nnc(-c3ccccc3)c(N3CCOCC3)n2)c1,134*,-1,-6
CSc1nsc(/C=C/Nc2ccc(F)cc2)c1C#N,.,.,-6
Cc1cnc(-c2nnc(N(C)C(=O)c3cccnc3)s2)cn1,108*,1,-3
C[C@H]1CN([C@@H](C)CO)C(=O)Cc2cc(NC(=O)NC3CCCCC3)ccc2O[C@@H]1CN(C)Cc1ccccc1,-10,9,.
CCC(=O)Nc1ccc2c(c1)OC[C@@H](C)N(Cc1ccncc1)C[C@H](C)[C@H](OC)CN(C)C2=O,-4,-3,.
CCCN1C[C@H](C)[C@H](OC)CN(C)C(=O)c2ccc(NC(=O)c3cccc(OC)c3)cc2OC[C@H]1C,13,-3,.
COc1ccc(C2C(Oc3ccccc3)C(=O)N2c2ccc(C)c(C)c2)cc1OC (centres undefined),56,-1,-3
O=C(CSc1ccc(Cl)cc1)N1N=CCC1c1ccccc1 (centres undefined),.,.,8
CCCC#Cc1cnc2c(c1)C(=O)N([C@H](C)CO)C[C@H](C)[C@H](CN(C)C(=O)C1CCCCC1)O2,33,.,.
Cc1ccc(O)c(C2=NNC(c3ccc(Cl)cc3)C2)c1 (centres undefined),.,1,26
C/C=C/c1cnc2c(c1)C(=O)N([C@H](C)CO)C[C@H](C)[C@@H](CN(C)C(=O)C1CC1)O2,-25,.,.
C[C@@H]1CN([C@@H](C)CO)C(=O)Cc2cc(NC(=O)C3CC3)ccc2O[C@H]1CN(C)Cc1ccc(Oc2ccccc2)cc1,74*,0,.
CC(C)C(NC(=O)c1c(F)cccc1F)C(=O)NCC(c1ccccc1)N(C)C (centres undefined),2,4,6
COc1ccccc1-c1ccc([C@H]2[C@@H](C#N)N(C(=O)C3CC3)[C@@H]2CO)cc1,5,87*,.
Cc1ccnc(NC(=O)CCCc2c[nH]c3ccccc23)c1,-5,-1,-5

# Screening results: PubChem, Broad Institute
